From ChEMBL document CHEMBL3856239, “Synthesis and Antiobesity Properties of 6-(4-Chlorophenyl)-3-(4-((3,3-difluoro-1-hydroxycyclobutyl)methoxy)-3-methoxyphenyl)thieno[3,2-d]pyrimidin-4(3H)-one (BMS-814580): A Highly Efficacious Melanin Concentrating Hormone Receptor 1 (MCHR1) Inhibitor” (J Med Chem, 2016)
In brackets after ≈: the same amount, converted by molar mass.

Legend:
[1] = Plasma concentration in DIO Sprague-Dawley rat assessed as parent compound level at 0.3 mg/kg, po for 28 days measured after 2 hrs; type: ADME, organism-based
Method in brief: (§1)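 Obese male DIO SD rats, 8/group, dosed orally once daily for 28 days with phosphate prodrug at 0.03–3 mg/kg. Vehicle 14% propylene glycol/1% Tween/85% water. Body weight and food intake recorded daily. Parent plasma levels at 2 and 24 h; prodrug detection limit <2 nM. Histopathology for biliary toxicity at study end.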

Rattus norvegicus [2] = test: Antiobesity activity in DIO Sprague-Dawley rat model assessed as reduction in caloric intake at 0.3 mg/kg, po qd for 28 days relative to vehicle control; type: functional; design: scale not given: the % may be the effect or the level left
Method in brief: (§2)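 Obese male SD rats on diet-induced obesity, 8/group, dosed orally once daily for 28 days with phosphate prodrug (0.03–3 mg/kg parent) in 14% propylene glycol/1% Tween/85% water; rimonabant 10 mg/kg control; pair-fed groups matched to 1 and 3 mg/kg intake; body weight and food measured daily, % change versus vehicle.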

[3] = Protein binding in dog plasma assessed as unbound fraction; type: ADME, cell-free, Canis lupus familiaris
Method in brief: (§3)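 Plasma protein binding reported as % free drug in rat, DIO rat, dog, cynomolgus monkey, rabbit and human plasma.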

[4] = Oral bioavailability in dog at 10 mg/kg; type: ADME, organism-based, Canis lupus familiaris; settings: in vivo
Method in brief: (§4)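 Full PK in rat, dog and cynomolgus monkey. Oral arm: phosphate prodrug at 10 mg/kg parent-equivalent in Methocel:Tween80:water (0.5:0.1:99.4). Intravenous arm: parent at 1 mg/kg in PEG400:DMAC:water (70:5:25). n = 3 per species; individual Tmax values reported for dog and monkey.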

Rattus norvegicus [5] = test: Antiobesity activity in DIO Sprague-Dawley rat model assessed as reduction in caloric intake at 0.03 mg/kg, po qd for 28 days relative to vehicle control; type: functional; design: scale not given: the % may be the effect or the level left; method in brief: as §2
[6] = Cmax in rat at 10 mg/kg, po; type: ADME, organism-based; design: dose 10 mg/kg, route oral; settings: in vivo
Method in brief: (§5)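 Rats, dogs and cynomolgus monkeys, n = 3: parent 1 mg/kg i.v. in PEG400:DMAC:water (70:5:25), or phosphate prodrug 10 mg/kg oral in Methocel:Tween80:water (0.5:0.1:99.4); plasma parent compound, Cmax, Tmax, AUC0-∞, half-life, clearance, Vss and bioavailability derived.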

[7] = Plasma concentration in DIO Sprague-Dawley rat assessed as parent compound level at 0.3 mg/kg, po for 28 days measured after 24 hrs; type: ADME, organism-based; method in brief: as §1
[8] = Protein binding in DIO rat plasma assessed as unbound fraction; type: ADME, cell-free; method in brief: as §3
Rattus norvegicus [9] = test: Antiobesity activity in DIO Sprague-Dawley rat model assessed as reduction in caloric intake at 3 mg/kg, po qd for 28 days relative to vehicle control; type: functional; design: scale not given: the % may be the effect or the level left; method in brief: as §2
[10] = Protein binding in rabbit plasma assessed as unbound fraction; type: ADME, cell-free, Oryctolagus cuniculus; method in brief: as §3
[11] = Tmax in rat at 10 mg/kg, po; type: ADME, organism-based; settings: in vivo; method in brief: as §4
[12] = AUC in cynomolgus monkey at 10 mg/kg, po; type: ADME, organism-based, Macaca fascicularis; settings: in vivo; method in brief: as §5
[13] = Cmax in dog at 10 mg/kg, po; type: ADME, organism-based, Canis lupus familiaris; design: dose 10 mg/kg, route oral; settings: in vivo; method in brief: as §5
Rattus norvegicus [14] = test: Toxicity in rat assessed as hepatobiliary lesions up to 100 mg/kg administered for 30 days; type: organism-based; settings: in vivo, 720 h
Method in brief: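 Rats dosed daily with the phosphate prodrug for 30 days at up to 100 mg/kg; hepatobiliary lesions examined.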

Rattus norvegicus [15] = test: Antiobesity activity in DIO Sprague-Dawley rat model assessed as reduction in body weight at 0.3 mg/kg, po qd for 28 days relative to vehicle control; type: functional; design: scale not given: the % may be the effect or the level left; method in brief: as §2
Rattus norvegicus [16] = test: Antiobesity activity in DIO Sprague-Dawley rat model assessed as reduction in body weight at 1 mg/kg, po qd for 28 days relative to vehicle control; type: functional; design: scale not given: the % may be the effect or the level left; method in brief: as §2
Rattus norvegicus [17] = test: Toxicity in DIO Sprague-Dawley rat assessed as biliary lesion at 0.03 to 3 mg/kg, po administered once daily for 28 days by histophalogy analysis; type: organism-based; settings: in vivo, 672 h; method in brief: as §1
[18] = Solubility of the compound in phosphate buffer at pH 6.4; type: physicochemical
Method in brief: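 Solubility of parent compounds and prodrugs measured in 50 mM phosphate buffer, pH 6.4.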

[19] = Plasma concentration in DIO Sprague-Dawley rat assessed as parent compound level at 3 mg/kg, po for 28 days measured after 24 hrs
Rattus norvegicus [20] = test: Antiobesity activity in DIO Sprague-Dawley rat model assessed as reduction in body weight at 0.03 mg/kg, po qd for 28 days relative to vehicle control; type: functional; design: scale not given: the % may be the effect or the level left; method in brief: as §2
Rattus norvegicus [21] = test: Antiobesity activity in DIO Sprague-Dawley rat model assessed as reduction in body weight at 0.1 mg/kg, po qd for 28 days relative to vehicle control; type: functional; design: scale not given: the % may be the effect or the level left; method in brief: as §2
[22] = Tmax in cynomolgus monkey at 10 mg/kg, po; type: ADME, organism-based, Macaca fascicularis; settings: in vivo; method in brief: as §4
[23] = Oral bioavailability in cynomolgus monkey at 10 mg/kg; type: ADME, organism-based, Macaca fascicularis; settings: in vivo; method in brief: as §4
[24] = Oral bioavailability in rat at 10 mg/kg; type: ADME, organism-based; settings: in vivo; method in brief: as §4
Rattus norvegicus [25] = test: Antiobesity activity in DIO Sprague-Dawley rat model assessed as reduction in caloric intake at 0.1 mg/kg, po qd for 28 days relative to vehicle control; type: functional; design: scale not given: the % may be the effect or the level left; method in brief: as §2
[26] = biological target: Melanin-concentrating hormone receptor 1 (Homo sapiens, UniProt Q99705); test: Binding affinity to MCHR1 (unknown origin)
Chain of Melanin-concentrating hormone receptor 1 (Q99705 whole entry): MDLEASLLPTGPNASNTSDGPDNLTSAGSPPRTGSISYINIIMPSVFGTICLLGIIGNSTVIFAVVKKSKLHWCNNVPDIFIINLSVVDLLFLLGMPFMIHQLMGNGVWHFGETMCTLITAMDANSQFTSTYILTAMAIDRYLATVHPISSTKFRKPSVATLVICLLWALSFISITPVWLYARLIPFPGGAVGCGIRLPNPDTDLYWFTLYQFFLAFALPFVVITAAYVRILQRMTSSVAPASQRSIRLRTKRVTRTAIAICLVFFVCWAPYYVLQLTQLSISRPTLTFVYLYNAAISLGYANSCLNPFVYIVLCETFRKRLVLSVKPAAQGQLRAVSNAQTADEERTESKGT

[27] = Protein binding in cynomolgus monkey plasma assessed as unbound fraction; type: ADME, cell-free, Macaca fascicularis; method in brief: as §3
[28] = Tmax in dog at 10 mg/kg, po; type: ADME, organism-based, Canis lupus familiaris; settings: in vivo; method in brief: as §4
[29] = AUC in dog at 10 mg/kg, po; type: ADME, organism-based, Canis lupus familiaris; settings: in vivo; method in brief: as §5
Rattus norvegicus [30] = test: Antiobesity activity in DIO Sprague-Dawley rat model assessed as reduction in caloric intake at 1 mg/kg, po qd for 28 days relative to vehicle control; type: functional; design: scale not given: the % may be the effect or the level left; method in brief: as §2
[31] = AUC in rat at 10 mg/kg, po; type: ADME, organism-based; settings: in vivo; method in brief: as §5
Rattus norvegicus [32] = test: Antiobesity activity in once daily orally dosed DIO Sprague-Dawley rat model assessed as reduction in caloric measured after 28 days relative to vehicle control; type: functional, organism-based; method in brief: as §2
Rattus norvegicus [33] = test: Antiobesity activity in DIO Sprague-Dawley rat model assessed as reduction in body weight at 3 mg/kg, po qd for 28 days relative to vehicle control; type: functional; design: scale not given: the % may be the effect or the level left; method in brief: as §2
[34] = Plasma concentration in DIO Sprague-Dawley rat assessed as parent compound level at 3 mg/kg, po for 28 days measured after 2 hrs; type: ADME, organism-based; method in brief: as §1
[35] = Cmax in cynomolgus monkey at 10 mg/kg, po; type: ADME, organism-based, Macaca fascicularis; design: dose 10 mg/kg, route oral; settings: in vivo; method in brief: as §5

concentration at 2 h [1]: 2000 nM | Fu [3]: 0.3% | bioavailability [4]: 33% | Cmax [6]: 4000 nM | concentration at 24 h [7]: 1200 nM | Fu [8]: 0.1% | Fu [10]: 0.2% | Tmax [11]: 6.7 h | AUC [12]: 87 µM·h | Cmax [13]: 1200 nM | solubility [18]: 4 µg/mL (≈ 6.84 µM) | concentration at 24 h [19]: 14400 nM | Tmax [22]: 10.7 h | bioavailability [23]: 46% | bioavailability [24]: 54% | Ki [26]: 2920 nM | Fu [27]: 0.4% | Tmax [28]: 9.3 h | AUC [29]: 15.3 µM·h | AUC [31]: 107 µM·h | concentration at 2 h [34]: 13500 nM | Cmax [35]: 1200 nM
Structure (SMILES): COc1cc(-n2cnc3cc(-c4ccc(Cl)cc4)sc3c2=O)ccc1OCC1(OP(=O)(O)O)CC(F)(F)C1
Activity (Rattus norvegicus [2]): 12.8% | Activity (Rattus norvegicus [5]): 6.5% | Activity (Rattus norvegicus [9]): 14.7% | Activity (Rattus norvegicus [14]): Non-Toxic | Activity (Rattus norvegicus [15]): 5% | Activity (Rattus norvegicus [16]): 6.6% | Activity (Rattus norvegicus [17]): Non-Toxic | Activity (Rattus norvegicus [20]): 1.7% | Activity (Rattus norvegicus [21]): 3.2% | Activity (Rattus norvegicus [25]): 10.5% | Activity (Rattus norvegicus [30]): 14.5% | inhibition (Rattus norvegicus [32]): Dose-dependent effect | Activity (Rattus norvegicus [33]): 7.8%
